# Laboratory results published in ChEMBL document CHEMBL1135705, “Correlation of the antibacterial activities of cationic peptide antibiotics and cationic steroid antibiotics” (2002).
# What was measured:
# [1] = test system: Salmonella typhimurium; experiment: Antibacterial activity against Gram-negative bacteria -Salmonella Typhimurium (ATCC 14028); type: functional, Salmonella enterica subsp. enterica serovar Typhimurium; details: Salmonella enterica
# [2] = test system: Streptococcus pyogenes; experiment: Antibacterial activity against Gram-positive bacteria-Streptococcus pyogenes (ATCC 19615); type: functional
# [3] = test system: Escherichia coli; experiment: Antibacterial activity against Gram-negative bacteria- Escherichia coli (ATCC 25922); type: functional
# [4] = test system: Staphylococcus aureus; experiment: Antibacterial activity against Gram-positive bacteria -S. aureus (ATCC 25923); type: functional
# [5] = Compound was evaluated for minimum hemolytic concentration; type: functional
# Outline: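 Hemolysis was tested up to 200 µg/mL. Higher concentrations could not be used because of limited solubility.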
MIC [1],MIC [2],MIC [3],MIC [4],Structure (SMILES),MHC [5]
12 µg/mL,1.6 µg/mL,7.3 µg/mL,2 µg/mL,C[C@H](CCCNCCCNCCCN)[C@H]1CC[C@H]2[C@@H]3[C@H](OCCCN)CC4C[C@H](OCCCN)CC[C@]4(C)[C@H]3C[C@H](OCCCN)[C@]12C (stereo not given in full),> 200 µg/mL
43 µg/mL,4.2 µg/mL,36 µg/mL,2 µg/mL,C[C@H](CCCO)[C@H]1CC[C@H]2[C@@H]3[C@H](OCCCN)CC4C[C@H](OCCCN)CC[C@]4(C)[C@H]3C[C@H](OCCCN)[C@]12C (stereo not given in full),100 µg/mL
25 µg/mL,3 µg/mL,6.6 µg/mL,4.6 µg/mL,C[C@H](CCCN(CCCN)CCCN)[C@H]1CC[C@H]2[C@@H]3[C@H](OCCCN)CC4C[C@H](OCCCN)CC[C@]4(C)[C@H]3C[C@H](OCCCN)[C@]12C (stereo not given in full),> 200 µg/mL
